Legend:
[1] = molecular target: T1, Ephrin type-B receptor 4 (Homo sapiens, UniProt P54760); experiment: Inhibition of EPHB4 (unknown origin)
T1 sequence (P54760 whole entry): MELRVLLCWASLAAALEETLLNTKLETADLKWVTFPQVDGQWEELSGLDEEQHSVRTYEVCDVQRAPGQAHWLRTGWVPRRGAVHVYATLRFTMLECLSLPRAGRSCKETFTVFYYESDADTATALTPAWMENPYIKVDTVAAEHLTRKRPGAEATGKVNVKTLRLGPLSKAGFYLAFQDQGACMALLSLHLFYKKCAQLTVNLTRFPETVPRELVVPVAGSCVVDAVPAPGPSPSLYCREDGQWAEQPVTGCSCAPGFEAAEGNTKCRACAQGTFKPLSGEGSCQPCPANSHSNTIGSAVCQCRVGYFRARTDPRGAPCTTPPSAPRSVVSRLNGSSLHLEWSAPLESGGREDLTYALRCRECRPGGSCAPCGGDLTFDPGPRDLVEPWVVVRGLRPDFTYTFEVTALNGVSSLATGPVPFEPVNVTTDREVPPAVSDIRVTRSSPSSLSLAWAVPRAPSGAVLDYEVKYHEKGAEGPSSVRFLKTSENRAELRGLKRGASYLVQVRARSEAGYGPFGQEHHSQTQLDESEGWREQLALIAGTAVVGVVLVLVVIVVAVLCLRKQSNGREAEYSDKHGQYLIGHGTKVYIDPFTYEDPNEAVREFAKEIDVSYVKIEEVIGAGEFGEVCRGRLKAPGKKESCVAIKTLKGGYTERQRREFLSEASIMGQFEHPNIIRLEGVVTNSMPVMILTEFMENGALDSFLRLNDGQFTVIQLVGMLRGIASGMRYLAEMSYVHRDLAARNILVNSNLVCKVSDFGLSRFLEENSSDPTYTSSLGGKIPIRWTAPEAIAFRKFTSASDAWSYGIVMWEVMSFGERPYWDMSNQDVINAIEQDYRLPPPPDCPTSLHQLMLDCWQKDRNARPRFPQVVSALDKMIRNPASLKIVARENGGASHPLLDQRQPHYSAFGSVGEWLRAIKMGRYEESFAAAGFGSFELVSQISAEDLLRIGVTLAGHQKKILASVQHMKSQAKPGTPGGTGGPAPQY
In short: (§1)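 Biochemical (cell-free) assay within a panel of 24 protein kinases. Results reported as IC50 values. Procedure as described in earlier work.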

[2] = molecular target: Receptor tyrosine-protein kinase erbB-2 (Homo sapiens, UniProt P04626); experiment: Inhibition of ERBB2 (unknown origin); in short: as §1
Receptor tyrosine-protein kinase erbB-2, sequence (P04626 whole entry): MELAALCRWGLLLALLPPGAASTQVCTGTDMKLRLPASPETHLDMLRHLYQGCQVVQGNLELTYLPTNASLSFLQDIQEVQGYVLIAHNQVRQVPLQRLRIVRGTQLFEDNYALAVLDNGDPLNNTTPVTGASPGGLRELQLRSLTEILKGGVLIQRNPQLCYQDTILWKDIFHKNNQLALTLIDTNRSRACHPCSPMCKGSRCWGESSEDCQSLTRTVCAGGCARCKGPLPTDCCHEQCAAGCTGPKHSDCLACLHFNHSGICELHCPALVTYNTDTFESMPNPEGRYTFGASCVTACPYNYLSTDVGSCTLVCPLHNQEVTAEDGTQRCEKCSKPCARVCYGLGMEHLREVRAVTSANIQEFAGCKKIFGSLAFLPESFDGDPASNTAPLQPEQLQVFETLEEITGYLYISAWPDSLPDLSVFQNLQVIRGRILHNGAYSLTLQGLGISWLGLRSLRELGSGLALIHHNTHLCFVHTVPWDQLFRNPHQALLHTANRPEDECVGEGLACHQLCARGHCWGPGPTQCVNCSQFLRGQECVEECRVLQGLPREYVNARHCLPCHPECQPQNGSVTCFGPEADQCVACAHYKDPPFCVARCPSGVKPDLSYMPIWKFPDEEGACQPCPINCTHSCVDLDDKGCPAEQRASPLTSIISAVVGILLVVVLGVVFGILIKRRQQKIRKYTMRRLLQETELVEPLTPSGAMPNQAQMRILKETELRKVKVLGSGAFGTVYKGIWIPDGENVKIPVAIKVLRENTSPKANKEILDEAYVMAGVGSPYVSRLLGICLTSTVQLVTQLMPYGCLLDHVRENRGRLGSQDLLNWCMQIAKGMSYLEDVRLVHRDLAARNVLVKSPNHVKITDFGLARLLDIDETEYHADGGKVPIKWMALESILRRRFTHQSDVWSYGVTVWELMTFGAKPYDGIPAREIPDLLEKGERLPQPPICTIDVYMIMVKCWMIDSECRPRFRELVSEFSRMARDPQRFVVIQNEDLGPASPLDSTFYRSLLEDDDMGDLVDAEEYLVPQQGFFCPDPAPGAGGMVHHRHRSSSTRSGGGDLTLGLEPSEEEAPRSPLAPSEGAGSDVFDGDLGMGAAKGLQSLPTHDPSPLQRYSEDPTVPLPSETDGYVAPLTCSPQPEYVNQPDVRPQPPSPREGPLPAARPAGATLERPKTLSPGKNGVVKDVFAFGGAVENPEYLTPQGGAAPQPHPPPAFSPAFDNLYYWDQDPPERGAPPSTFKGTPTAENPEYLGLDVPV

Row | IC50 [1] [µM] | IC50 [2] [µM] | SMILES
1 | 3.4 | 2.1 | O=NC(Cc1cc(Br)c(O)c(Oc2ccc(CCNC(=O)C(Cc3cc(Br)c(O)c(-c4cc(CC(N=O)C(=O)NCCc5ccc(O)c(Br)c5)cc(Br)c4O)c3)N=O)cc2Br)c1)C(=O)NCCc1ccc(O)c(Br)c1 (stereo not drawn) [Sesquibastadin 1]
2 |  | 2.1 | O=NC(Cc1cc(Br)c(O)c(-c2cc(CC(N=O)C(=O)NCCc3ccc(O)c(Br)c3)cc(Br)c2O)c1)C(=O)NCCc1ccc(O)c(Br)c1 (stereo not drawn) [BASTADIN 3]

— BindingDB's records for doi:10.1021/np300764u (Heinrich-Heine University, 2013)
